The record followed here is ChEMBL document CHEMBL1125797, “Synthesis, characterization and myocardial uptake of cationic bis(arene)technetium(I) complexes” (J Med Chem, 1991).

For one test, the species on record is Homo sapiens. The test can be described thus: The compound was tested for the plasma binding in human. The class given is functional. In short, it runs like this: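 Fresh heparinized human plasma (1.0 mL, obtained daily) was spiked with 0.02 mL test solution and incubated about 15 min. Duplicate samples went through saline-equilibrated Sephadex G-25 desalting columns by centrifugation. Eluate and gel were γ-counted for 1 min or to 1% σ error. % bound = net cpm eluate / net cpm (eluate + gel) × 100.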

The species named for a further test is Rattus norvegicus. The test is described as follows: The compound was tested for the plasma binding in rat. The class given is functional. The method in brief:
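Plasma protein binding was measured in rat plasma samples collected during the rat biodistribution studies, after tail vein injection of the 99mTc complex in saline (~25 μCi/kg).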

Bis(m-xylene)technetium: the PPB in the test listed under Homo sapiens was 11%; in the test filed under Rattus norvegicus it was 12%.
